Measured values from different studies.
Each line is one published result; the experiments were not run side by side.
MMP1: Interstitial collagenase (MMP1, Homo sapiens, UniProt P03956)
TNIK: TRAF2 and NCK-interacting protein kinase (TNIK, Homo sapiens, UniProt Q9UKE5)
CASP9: Caspase-9 (CASP9, Homo sapiens, UniProt P55211)

Structure (SMILES)	target	assay	conditions	inhibition [%]
Cn1cc(-c2cccc(N3CCc4c(sc5c4CC(C)(C)C5)C3=O)c2CO)cc(Nc2ccncn2)c1=O	Hepatocyte growth factor receptor (MET, Homo sapiens, UniProt P08581)	enzyme activity, inhibitor	1 µM	9
CCOC(=O)c1ccc(OC(=O)CCCCCNC(=N)N)cc1	MMP1	enzyme activity, inhibitor	10 µM	2
C#Cc1n[nH]c2c(-c3cn([C@@H](C)c4ccccc4)c(=O)[nH]c3=O)cc(F)cc12	TNIK	enzyme activity, inhibitor	0.1 µM	-0.3
COc1ccc(S(=O)(=O)N(CC(=O)NO)CC(C)C)cc1	MMP1	enzyme activity, inhibitor	10 µM	77
COc1ccc(S(=O)(=O)N2CCCCC2)cc1C	High affinity choline transporter 1 (SLC5A7, Homo sapiens, UniProt Q9GZV3)	ligand displacement, radioligand	10 µM	< 30
C#Cc1n[nH]c2c(-c3cn([C@@H](C)c4ccccn4)c(=O)[nH]c3=O)cc(F)cc12	TGF-beta receptor type-1 (TGFBR1, Homo sapiens, UniProt P36897)	enzyme activity, inhibitor	0.1 µM	1.5
Cc1ncc(C)n2nc(/C=C/c3nc(N4CCCC4)cc(N4CCOCC4)n3)nc12	MMP1	enzyme activity, inhibitor	10 µM	7
N=C(N)c1ccc2cc(OC(=O)c3ccc(N=C(N)N)cc3)ccc2c1	CASP9	enzyme activity, inhibitor	10 µM	0
O=C(Nc1cccnn1)N1CCN([C@@H]2CCOc3cc(C(F)(F)F)ccc32)CC1	Alpha-1B adrenergic receptor (ADRA1B, Homo sapiens, UniProt P35368)	cell-free assay	20 µM	5
CCOC(=O)N1C[C@H]2C[C@@H]1C[C@@H]2c1ccc(-c2cc(C(=O)OCC(=O)N(C)C)cc3cc(-c4ccc(C(F)(F)F)cc4)ccc23)cc1	P2Y purinoceptor 14 (P2RY14, Homo sapiens, UniProt Q15391)	cell-free assay, inhibitor	10 µM	12.2
COC(=O)CC[C@H](NC(=O)[C@H](CC(C)C)NC(=O)OCc1ccccc1)C(=O)N[C@@H](Cc1cnc[nH]1)C(=O)N[C@@H](CC(=O)OC)C(=O)CF	CASP9	enzyme activity, inhibitor	10 µM	86
COc1cc(Nc2ncc(F)c(Nc3ccc4c(n3)NC(=O)C(C)(C)O4)n2)cc(OC)c1OC	TNIK	binding	10 µM	56
CN(C)C(=O)COC(=O)Cc1ccc(OC(=O)c2ccc(NC(=N)N)cc2)cc1	Ubiquitin carboxyl-terminal hydrolase 7 (USP7, Homo sapiens, UniProt Q93009)	enzyme activity, inhibitor	10 µM	0
C[C@H](C(=O)N[C@H]1COc2ccccc2[C@@H]1S(C)(=O)=O)c1ccc(F)cc1	MMP1	enzyme activity, inhibitor	10 µM	13
CCN(CC)CCCC[C@H](NC(=O)[C@H](CC(C)C)NC(=O)[C@H](C)NC(=O)[C@H](Cc1ccccc1)NC(=O)c1ccc(C(C)(C)C)cc1)C(=O)N[C@@H](CO)C(=O)OC	C-C chemokine receptor type 1 (CCR1, Homo sapiens, UniProt P32246)	ligand displacement, radioligand	10 µM	7
